Drawing on ChEMBL document CHEMBL1143844, “Biochemical studies on the mechanism of human immunodeficiency virus type 1 reverse transcriptase resistance to 1-(beta-D-dioxolane)thymine triphosphate” (Antimicrob Agents Chemother, 2007), this text covers Km, IC50 and Ki for three molecules.

Assay [1] concerns Human immunodeficiency virus 1. In words: Activity of HIV1 reverse transcriptase wild type HXB2(a) in presence of 3.2 mM ATP by prA/odT assay. Summed up: (§1)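 Buffer is HEPES 50 mM pH 7.3 with MgCl2 10 mM, Triton X-100 0.5% and BSA 0.1 mg/ml. RT 4–12 pM/well, 33°C for 180 min, no NaOH step. Km obtained as the mean of at least two runs done in duplicate.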
The subject of assay [2] is Human immunodeficiency virus 1. Nature of the assay: (§2) Activity of HIV1 reverse transcriptase 41L/67N/70R/210W/215Y mutant in presence of 3.2 mM ATP by prA/odT assay. Summed up: (§3)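 Buffer: 50 mM HEPES pH 7.3, 10 mM MgCl2, 0.5% Triton X-100, 0.1 mg/ml BSA. Incubation 180 min at 33°C. Product detected with AP-conjugated anti-BrdU at 405 nm. […] Ki from four inhibitor levels. At least two experiments in duplicate.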

Assay [3] has as its system Human immunodeficiency virus 1. In words: (§4) Activity of HIV1 reverse transcriptase wild type HXB2(b) in presence of 3.2 mM ATP by prA/odT assay. Summed up: as §1
In assay [4] the test system is Human immunodeficiency virus 1. In words: (§5) Activity of HIV1 reverse transcriptase 41L/67N/70R/215Y/219Q mutant in presence of 3.2 mM ATP by prA/odT assay. Summed up: as §3
Assay [5] is described as follows: Inhibition of HIV1 reverse transcriptase 41L/67N/70R/210W/215Y mutant in presence of 5'-A12-(GTCA)5-3' by heteropolymeric DNA polymerase assay. The arrangement: species or system Human immunodeficiency virus 1. Summed up:
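DNA polymerase assay with 5 mM ATP and 1 μM each dATP, dGTP, dCTP and BrdUTP. The 50-base DNA template carries a 5′-A12 tail with a (GTCA)5 or (GACT)5 repeat. IC50 from at least two experiments in duplicate. Fold change is relative to wild-type RT on the same template.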

Assay [6] deals with Human immunodeficiency virus 1. Nature of the assay: Activity of HIV1 reverse transcriptase 41L/69S-SG/210W/215Y mutant in presence of 3.2 mM ATP by prA/odT assay.
Assay [7] has as its target HIV1 RT 41L/69S-SG/210W/215Y mutant (HIV-1). In words: Inhibition of HIV1 reverse transcriptase 41L/69S-SG/210W/215Y mutant in presence of 3.2 mM ATP by prA/odT assay.
A short description of assay [8]: as §2. The arrangement: species or system Human immunodeficiency virus 1. Summed up:
as §3

Assay [9] is described as follows: as §4. Also on record: species or system Human immunodeficiency virus 1. Summed up:
as §1

Assay [10] is described as follows: as §5. Also on record: species or system Human immunodeficiency virus 1. Summed up: as §3
The nature of assay [11]: Activity of HIV1 reverse transcriptase 41L/69S-SG/210W/215Y mutant in presence of 3.2 mM ATP by prA/odT assay.

For `Cc1cn([C@H]2CO[C@@H](COP(=O)(O)OP(=O)(O)OP(=O)(O)O)O2)c(=O)[nH]c1=O`, the Km (in general, the concentration of substrate that gives half-maximal velocity) in assay [1] amounted to 0.32 µM; in [2], 0.51 µM; in assay [3], 0.24 µM; in assay [4], 0.42 µM; in [6] it was 0.5 µM. In addition, the IC50 (usually the midpoint of a concentration-inhibition curve) in assay [5] came out at 500 nM. The inhibition constant Ki (usually the dissociation constant of the complex between target and ligand, obtained from inhibition or displacement) in assay [7] was determined as 59 nM.

As for `Cc1cn([C@H]2C[C@H](N=[N+]=[N-])[C@@H](COP(=O)(O)OP(=O)(O)OP(=O)(O)O)O2)c(=O)[nH]c1=O` [ZIDOVUDINE TRIPHOSPHATE], the Km came out at 0.43 µM in assay [8], 0.29 µM in assay [9], 0.49 µM in assay [10] and 0.53 µM in assay [11].

On to `C[C@H](Cn1cnc2c(N)ncnc21)OCP(=O)(O)OP(=O)(O)OP(=O)(O)O`, for which the IC50 in assay [5] is 13000 nM.
